Many of the other results were omitted from the sample, so hits are more common in it than they were.
T cruzi HTS = blocks T. cruzi growth inside host cells. intracellular Trypanosoma cruzi in host cells, plate reader. activity score (inhibition), % at 5.01 µM. hit rate 4.9% among 22,000; in the data active means activity score above about 55%; inconclusive means no clear call, values can overlap the other calls;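 further: parasites and compound incubated about four days before reading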
INS-1E rescue = INS-1E beta cell protection from cytokine death. INS-1E cytokine-induced death, ATP luminescence, 48 h; normalised: neutral wells 0, positive control 100. protection from cytokine-induced ATP loss, % at 10 µM. hit rate 0.1% among 20,000. AID 488910;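 active means mean replicate protection from cytokine-induced ATP loss at least 50% and at least 75% of replicates each reaching 50%; inconclusive means meets only one of the two criteria, mean or replicate share; inactive means fails both the mean and replicate share criteria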
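Assay system: INS-1E rat insulinoma cells. Amount: 8000 cells per well. Medium: phenol-red-free RPMI with 5% fetal bovine serum. Reagent: IL-1β, TNF-α and IFN-γ cytokine mix. Doses: one compound concentration, pin transfer. Schedule: 48 h co-treatment, 10 min post-lysis read. Detection: CellTiter-Glo luminescence measuring cellular ATP.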
A1 apoptosis 2 = A1 inhibition read as caspase activation; MEF A1-2A-BIM cells, caspase-Glo luminescence, 3 h; percent of clofoctol response, DMSO zero; caspase activation, % (no concentration beside the values); 24,000 tested, under 10 active; in the data active means caspase activation above about 5.9%; inconclusive means no clear call, values can overlap the other calls; inactive means below about 2.2%
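system = A1-2A-BIM-expressing MEF cells | quantity = 2500 MEF cells/well | dosing = 50 nL compound per well, pinned | schedule = overnight cell settling, then 3 h compound exposure, 37 °C | signal = luminescence from DEVD-luciferin Caspase-Glo reagent, 1:1 in 50 mM HEPES, 1 h RT | read-out = Caspase-3/7 activation, seen as rise in luminescence signal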
Of the large screens only hits and unclear results are named; the others gave an inactive call.

COc1ccc(CN(C)C[C@H]2Oc3ccc(NC(=O)CCN4CCOCC4)cc3C(=O)N([C@H](C)CO)C[C@H]2C)cc1	none (no result: A1 apoptosis 2)
C[C@@H]1CCCCO[C@@H](CN(C)Cc2ccc(Cl)c(Cl)c2)[C@H](C)CN([C@@H](C)CO)C(=O)c2cc(NC(=O)Nc3ccccc3)ccc2O1	none (no result: T cruzi HTS, INS-1E rescue)
C[C@H]1CN([C@@H](C)CO)C(=O)Cc2cc(NC(=O)Cc3cn(C)c4ccccc34)ccc2O[C@H]1CN(C)Cc1ccc(C(=O)Nc2ccccc2N)cc1	T cruzi HTS 66 (no result: A1 apoptosis 2)
C[C@H]1CN([C@@H](C)CO)C(=O)c2cc(N(C)C)ccc2O[C@@H]1CN(C)CC1CCCCC1	none
C[C@H]1CN([C@@H](C)CO)C(=O)c2cccc(NS(=O)(=O)c3cn(C)cn3)c2O[C@H]1CN(C)Cc1ccncc1	none (no result: A1 apoptosis 2)
C[C@H](CO)N1C[C@H](C)[C@@H](CN(C)Cc2ccc(Oc3ccccc3)cc2)Oc2ccc(NC(=O)Nc3ccc(F)cc3)cc2CC1=O	none (no result: T cruzi HTS, INS-1E rescue)
O=C(NO)c1ccc(C(=O)N/N=C/c2ccc3c(c2)OCCO3)cc1	none
C[C@@H]1CCCCO[C@@H](CN(C)Cc2ccc(Cl)c(Cl)c2)[C@@H](C)CN([C@H](C)CO)C(=O)c2cc(NC(=O)Nc3ccccc3)ccc2O1	T cruzi HTS 78 (no result: A1 apoptosis 2)
C[C@H](CO)N1C[C@H](C)[C@H](CN(C)Cc2ccc(Cl)c(Cl)c2)Oc2ccc(NS(=O)(=O)c3ccc(Cl)cc3)cc2CC1=O	none (no result: A1 apoptosis 2)
C[C@@H]1CCCCO[C@H](CN(C)C(=O)Nc2ccc(C(F)(F)F)cc2)[C@@H](C)CN([C@H](C)CO)C(=O)c2cc(NC(=O)Cc3ccccc3)ccc2O1	T cruzi HTS 71
C[C@@H]1CN([C@@H](C)CO)C(=O)c2cc(N(C)C)ccc2O[C@@H]1CN(C)Cc1ccc(-c2ccccc2)cc1	T cruzi HTS 65 (no result: A1 apoptosis 2)
C[C@@H]1CN([C@H](C)CO)C(=O)Cc2cc(NC(=O)Nc3ccc(F)cc3)ccc2O[C@@H]1CN(C)Cc1ccc(Oc2ccccc2)cc1	T cruzi HTS 71.3
C[C@@H]1CCCCO[C@H](CN(C)C(=O)Nc2ccc(C(F)(F)F)cc2)[C@@H](C)CN([C@H](C)CO)C(=O)c2cc(NC(=O)Nc3ccc4c(c3)OCO4)ccc2O1	T cruzi HTS 59 (no result: A1 apoptosis 2)
C[C@@H]1CN([C@@H](C)CO)C(=O)c2cccc(NC(=O)c3nc4ccccc4s3)c2O[C@H]1CN(C)Cc1ccc(-c2ccccc2)cc1	T cruzi HTS 71 (no result: A1 apoptosis 2)
C[C@@H]1CN([C@H](C)CO)C(=O)c2cc(NC(=O)Cn3cnnn3)ccc2O[C@H]1CN(C)Cc1ccc(C(=O)Nc2ccccc2N)cc1	none
COc1ccc(NC(=O)Nc2ccc3c(c2)C(=O)N([C@H](C)CO)C[C@H](C)[C@H](CN(C)S(=O)(=O)c2ccc(C)cc2)OCCCC[C@@H](C)O3)cc1	none (no result: A1 apoptosis 2)
C[C@@H]1CN([C@H](C)CO)C(=O)c2cccc(NC(=O)c3nc4ccccc4s3)c2O[C@@H]1CN(C)Cc1ccccc1	none
C[C@@H]1CN([C@@H](C)CO)C(=O)Cc2cc(NS(=O)(=O)c3ccccc3)ccc2O[C@@H]1CN(C)Cc1ccc(-c2ccccc2)cc1	T cruzi HTS 58.3 (no result: A1 apoptosis 2)
C[C@@H]1CN([C@@H](C)CO)C(=O)c2cccc(NC(=O)c3ccncc3)c2O[C@H]1CN(C)CC1CCCCC1	T cruzi HTS 76 (no result: A1 apoptosis 2)
O=C(NO)c1ccc(C(=O)N/N=C/c2cccc(B(O)O)c2)cc1	none
O=C(CCCCCCC(=O)Nc1ccccc1O)N/N=C/c1c[nH]c2ccccc12	none
COc1ccc(S(=O)(=O)N(C)C[C@@H]2Oc3c(NC(=O)Nc4ccc(C(F)(F)F)cc4)cccc3C(=O)N([C@@H](C)CO)C[C@@H]2C)cc1	T cruzi HTS 61
O=C(NO)c1cccc(C(=O)N/N=C/c2ccc(OCc3ccccc3)cc2O)c1	none
C[C@@H]1CN([C@H](C)CO)C(=O)c2cccc(NC(=O)c3ccncc3)c2O[C@@H]1CN(C)CC1CCCCC1	none
C[C@H](CO)N1C[C@H](C)[C@H](CN(C)Cc2ccc(C(=O)Nc3ccccc3N)cc2)Oc2ccc(NC(=O)Nc3ccc4c(c3)OCO4)cc2C1=O	T cruzi HTS 74
O=C(N/N=C/c1ccc(N(c2ccccc2)c2ccccc2)cc1)c1ccccn1	none (no result: A1 apoptosis 2)
C[C@@H]1CN([C@@H](C)CO)C(=O)Cc2cc(NC(=O)Nc3ccccc3)ccc2O[C@@H]1CN(C)Cc1ccc(C(F)(F)F)cc1	T cruzi HTS inconclusive
C[C@@H]1CN([C@H](C)CO)C(=O)Cc2cc(NS(=O)(=O)c3ccc(F)cc3)ccc2O[C@H]1CN(C)Cc1ccc(-c2ccccc2)cc1	T cruzi HTS 62 (no result: A1 apoptosis 2)
COc1cccc(S(=O)(=O)N(C)C[C@@H]2Oc3ncc(C#Cc4ccc(OC)c(OC)c4)cc3C(=O)N([C@H](C)CO)C[C@@H]2C)c1	none
